# Measured values reported in article PMC7115534 (Peptides, 2009).
# Read-outs that look alike come from different tables or passages of the source. Where a SMILES comes first, the peptide text is derived from it. The star is where a group is joined. Cbz = O=C(OCc1ccccc1)*; CH2F = FC*
# Experiments:
# [1] = tested on: HIV-1 (IIIB); conditions: CEM cells; cited from earlier work
# [2] = tested on: HIV-2 (strain ROD); conditions: CEM cells; cited from earlier work
# [3] = tested on: Clematis montana lectin (CML); experiment: Hemagglutination inhibition assay; format: biochemical
# Summary of the method: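 Sugars were serially diluted 2-fold and mixed with an equal volume of lectin at 8 hemagglutination units. After 30 min at room temperature, 2% rabbit erythrocyte suspension was added in U-bottom wells. Plates were read after 1 h. The endpoint was the minimum sugar concentration in the final mixture giving complete inhibition; lectin dilutions were made in 0.15 M NaCl.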
# [4] = tested on: L929 cells; experiment: Effect of carbohydrates and caspase inhibitors on CML-induced L929 cell death; format: cell-based, murine; conditions: 24 h; for effect of caspase inhibitor on CML-induced L929 apoptosis: 20 μM, 1 h prior to CML; for effect of carbohydrate pre-incubation on CML-induced L929 cell death: 1 pM CML pre-incubated with sugar at 37 °C for 30 min, MTT
# Summary of the method: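 Murine L929 fibroblasts in DMEM with 10% FBS and nonessential amino acids at 37 °C, 5% CO2, were seeded at 1 × 10^5 cells/well for 24 h. Caspase inhibitors (pan-caspase z-VAD-fmk, caspase-3 z-DEVD-fmk, caspase-8 z-IETD-fmk; 20 μmol/l) were added 1 h before lectin, then cells were incubated 24 h. MTT was read at 490 nm as % growth inhibition versus control and blank; n = 5.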
# [5] = tested on: Para-influenza-3 virus; experiment: Antiviral activity in Vero cells, para-influenza-3; format: cell-based; conditions: read-out: EC50 Para-influenza-3 virus
# [6] = tested on: Punta Toro virus; experiment: Antiviral activity in Vero cells, Punta Toro virus; format: cell-based; conditions: read-out: EC50 Punta Toro virus
# [7] = tested on: Reovirus-1; experiment: Antiviral activity in Vero cells, reovirus-1; format: cell-based; conditions: read-out: EC50 Reovirus-1
# [8] = tested on: Sindbis virus; experiment: Antiviral activity in Vero cells, Sindbis virus; format: cell-based; conditions: read-out: EC50 Sindbis virus
# [9] = tested on: Vero cells; conditions: microscopic alteration of cell morphology
# [10] = tested on: MDCK cells; conditions: microscopic alteration of cell morphology
# [11] = tested on: Influenza B; experiment: Anti-influenza B activity in MDCK cells; format: cell-based; conditions: Influenza B virus
# [12] = in vitro; conditions: dog
# [13] = read-out: Antiviral EC50 Influenza B MTS
# [14] = read-out: Antiviral EC50 Influenza B Visual CPE Score
molecule,measurement,setting,value
Galanthus nivalis agglutinin [GNA],EC50 HIV-1,[1],0.92 µg/mL
same,EC50 HIV-2,[2],0.78 µg/mL
Lycoris radiate agglutinin [LRA],EC50 HIV-1,[1],0.79 µg/mL
same,EC50 HIV-2,[2],0.59 µg/mL
"OC[C@H]1O[C@H](O[C@@H]2C(O)O[C@H](CO)[C@@H](O)[C@@H]2O)[C@@H](O)[C@@H](O)[C@@H]1O (stereo partly drawn) [Man-a(1,2)-Man]",inhibition of CML agglutination of rabbit erythrocytes (in words),[3],slightly inhibitory
CC[C@H](C)[C@H](NC(=O)OCc1ccccc1)C(=O)N[C@@H](CCC(=O)OC)C(=O)N[C@H](C(=O)N[C@@H](CC(=O)OC)C(=O)CF)[C@@H](C)O [z-IETD-fmk] (Cbz-IE(OMe)TD(OMe)-CH2F),effect of caspase inhibitor on CML-induced L929 apoptosis,[4],partially blocked apoptosis
Nc1ncnc2c1ncn2C[C@H](O)CO [(S)-DHPA],EC50,[5],> 250 µM
same,EC50,[6],> 250 µM
same,EC50,[7],> 250 µM
same,EC50,[8],> 250 µM
same,Minimum cytotoxic concentration,[9],>250 µM
COC(=O)CC[C@H](NC(=O)[C@H](CC(=O)OC)NC(=O)OCc1ccccc1)C(=O)N[C@H](C(=O)N[C@@H](CC(=O)OC)C(=O)CF)C(C)C [z-DEVD-fmk],effect of caspase inhibitor on CML-induced L929 apoptosis,[4],partially blocked apoptosis
"OC[C@H]1O[C@H](O[C@H]2[C@H](O)[C@@H](CO)OC(O)[C@H]2O)[C@@H](O)[C@@H](O)[C@@H]1O (stereo partly drawn) [Man-a(1,3)-Man]",inhibition of CML agglutination of rabbit erythrocytes (in words),[3],slightly inhibitory
NC(=O)c1ncn([C@@H]2O[C@H](CO)[C@@H](O)[C@H]2O)n1 [Ribavirin],EC50,[7],250 µM
same,Cytotoxicity Minimum cytotoxic concentration,[10],>100 µM
same,EC50,[8],> 250 µM
same,EC50,[11]; [13],4.3 µM
same,EC50,[11]; [14],9 µM
same,Minimum cytotoxic concentration,[9],>250 µM
"OC[C@H]1O[C@H](OC[C@H]2OC(O)[C@@H](O)[C@@H](O)[C@@H]2O)[C@@H](O)[C@@H](O)[C@@H]1O (stereo partly drawn) [Man-a(1,6)-Man]",effect of carbohydrate pre-incubation on CML-induced L929 cell death,[4],"slightly more effective inhibitor than Man-a(1,3:1,6)-mannotriose"
same,inhibition of CML agglutination of rabbit erythrocytes (in words),[3],slightly inhibitory
CC(N)C12CC3CC(CC(C3)C1)C2 (stereo not drawn) [Rimantadine],Cytotoxicity Minimum cytotoxic concentration,[10],1000 µM
same,CC50,[12],525 µM
same,EC50,[11]; [13],> 200 µM
same,EC50,[11]; [14],> 200 µM
CCC(CC)O[C@@H]1C=C(C(=O)O)C[C@H](N)[C@H]1NC(C)=O [Oseltamivir Carboxylate],Cytotoxicity Minimum cytotoxic concentration,[10],>100 µM
same,CC50,[12],> 100 µM
same,EC50,[11]; [13],15 µM
same,EC50,[11]; [14],8 µM
"OC[C@H]1O[C@H](OC[C@H]2OC(O)[C@@H](O)[C@@H](O[C@H]3O[C@H](CO)[C@@H](O)[C@H](O)[C@@H]3O)[C@@H]2O)[C@@H](O)[C@@H](O)[C@@H]1O (stereo partly drawn) [Man-a(1,3:1,6)-mannotriose]",effect of carbohydrate pre-incubation on CML-induced L929 cell death,[4],the cell inhibitory ratio was abruptly decreased
same,Minimum inhibitory concentration (MIC),"[3]; complete inhibition of 8 hemagglutination units of CML, rabbit erythrocytes",2500 µM
COC(=O)C[C@H](NC(=O)[C@H](C)NC(=O)[C@@H](NC(=O)OCc1ccccc1)C(C)C)C(=O)CF [z-VAD-fmk] (Cbz-Val-Ala-Asp(OMe)-CH2F),effect of caspase inhibitor on CML-induced L929 apoptosis,[4],partially blocked apoptosis
NC12CC3CC(CC(C3)C1)C2 [Amantadine],Cytotoxicity Minimum cytotoxic concentration,[10],>1000 µM
same,CC50,[12],> 1000 µM
same,EC50,[11]; [13],> 1000 µM
same,EC50,[11]; [14],> 1000 µM
thyroglobulin: a glycoprotein,inhibition of CML agglutination of rabbit erythrocytes (in words),[3],inhibited the agglutination
Scilla campanulata agglutinin [SCA],EC50 HIV-1,[1],4.6 µg/mL
same,EC50 HIV-2,[2],8 µg/mL
